Measurements gathered from unrelated publications.
Each line is one published result; the experiments were not run side by side. In brackets after ≈: the same amount, converted by molar mass.
Organism: Lodderomyces parapsilosis
Observed: microbial growth
Technique: broth dilution

CCCCCN1CCN(CC(O)(Cn2cncn2)c2ccc(F)cc2F)CC1 (stereo not drawn)
MIC (ATCC22019; 48 h): 15.6 µg/mL (≈ 39.6 µM)

O=C1/C(=C/c2cc(O)c(O)c(O)c2)Oc2ccccc21
MIC: 8 µg/mL (≈ 29.6 µM)

OC(Cn1cncn1)(Cn1cncn1)c1ccc(F)cc1F
MIC (ATCC22019; 48 h): 50 µg/mL (≈ 163 µM)

C[C@@H]1[C@H](O)[C@@H](C)/C=C/C=C/C=C/C=C/C=C/C=C/C=C/[C@H](O[C@@H]2O[C@H](C)[C@@H](O)[C@H](N)[C@@H]2O)C[C@@H]2O[C@](O)(C[C@@H](O)C[C@@H](O)[C@H](O)CC[C@@H](O)C[C@@H](O)CC(=O)O[C@H]1C)C[C@H](O)[C@H]2C(=O)O
MIC (ATCC22019): 0.5 µg/mL (≈ 0.541 µM)

C[C@@H]1[C@H](O)[C@@H](C)/C=C/C=C/C=C/C=C/C=C/C=C/C=C/[C@H](O[C@@H]2O[C@H](C)[C@@H](O)[C@H](N)[C@@H]2O)C[C@@H]2O[C@](O)(C[C@@H](O)C[C@@H](O)[C@H](O)CC[C@@H](O)C[C@@H](O)CC(=O)O[C@H]1C)C[C@H](O)[C@H]2C(=O)O
MIC: 0.5 to 1 µg/mL (≈ 0.541 to 1.08 µM)

CCCCCN1CCNCC1
MIC (ATCC22019; 48 h): > 31.3 µg/mL

CCCCNS(=O)(=O)c1ccc(-c2ccc3oc(C(=O)c4cc(O)c(O)c(O)c4)cc3c2)cc1
MIC: 8 to 16 µg/mL (≈ 16.6 to 33.2 µM)

CN1CCN(CC(O)(Cn2cncn2)c2ccc(F)cc2F)CC1 (stereo not drawn)
MIC (ATCC22019; 48 h): 0.975 µg/mL (≈ 2.89 µM)

OC(Cn1cncn1)(Cn1cncn1)c1ccc(F)cc1F
MIC (ATCC22019): 1 µg/mL (≈ 3.27 µM)
